According to the array DNA melting data of Ke et al. (doi:10.1101/2024.01.08.574731):

Key:
[1] = folding enthalpy; higher = less favourable; fluorescence melt of hairpins on a sequencing array, two-state fit; details: sodium 0.088 M
Summary of the method: (§1)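 Folding enthalpy and melting temperature come from bootstrapped two-state fits to Cy3 fluorescence of library hairpins carrying annealed Cy3 and quencher oligos on a sequenced MiSeq flow cell. Imaging was done in 50 mM Na-HEPES pH 8.0, 25 mM NaCl, stepping by 2.5 °C up to 60 °C, and signals were normalised to pre-quench Cy3 and to control constructs. Results of four replicates were combined by inverse variance, and fitted temperatures were raised by 9.35 °C to match UV melts.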

[2] = melting temperature; fluorescence melt of hairpins on a sequencing array, two-state fit, raised by 9.35 °C to match UV melts; details: sodium 0.088 M
Summary of the method: as §1

GCTAGTGGAAACGCTAGC (((((.(....).))))) gave a folding enthalpy [1] of -40.4 kcal/mol and a Tm [2] of 52.3 °C.

GCTAGTGGAAACGTTAGC ((((..(....)..)))) showed a folding enthalpy [1] of -20.1 kcal/mol and a Tm [2] of 36.4 °C.

With GCTATCCCGAAAGGGAGC (((..(((....)))))) the folding enthalpy [1] was -11.7 kcal/mol and the Tm [2] was 38.9 °C.

GCTATCCGAAAGGAGAGC (((.(((....))).))) showed a folding enthalpy [1] of -38.9 kcal/mol and a Tm [2] of 58.6 °C.

For GCTATCGAAAGATATAGC ((((((....)))..))), the folding enthalpy [1] was -25.1 kcal/mol and the Tm [2] was 36.1 °C.

In the case of GCTATCGAAAGATCTAGC ((((((....)))..))), the folding enthalpy [1] was -11.8 kcal/mol and the Tm [2] was 26.1 °C.

With GCTATCGAAAGATGCAGC ((((((....)))..))) the folding enthalpy [1] was -18.3 kcal/mol and the Tm [2] was 35.8 °C.

Work on GCTATCGAAAGATGTAGC ((((((....)))..))) yielded a folding enthalpy [1] of -28.9 kcal/mol and a Tm [2] of 36.9 °C.

In the case of GCTATCGAAAGATTAGC ((((((....))).))), the folding enthalpy [1] was -26.1 kcal/mol and the Tm [2] was 42.7 °C.

GCTATCGGAAACGACAGC (((.(((....))).))) gave a folding enthalpy [1] of -30.9 kcal/mol and a Tm [2] of 43.8 °C.

Sequence GCTATCGGAAACGGTAGC ((((.((....)).)))) has a folding enthalpy [1] of -38 kcal/mol and a Tm [2] of 51.8 °C.

In the case of GCTATGAAAATAGC (((((....))))), the folding enthalpy [1] was -23.4 kcal/mol and the Tm [2] was 47.9 °C.

GCTATGACGAAAGTCAGC (((..(((....)))))) gave a folding enthalpy [1] of -13.2 kcal/mol and a Tm [2] of 42 °C.

With GCTATGCGAAAGCACGGC ((..(((....)))..)) the folding enthalpy [1] was -17.7 kcal/mol and the Tm [2] was 41.4 °C.

Sequence GCTATGCGAAAGCAGAGC (((.(((....))).))) has a folding enthalpy [1] of -49 kcal/mol and a Tm [2] of 60.6 °C.

GCTATGCGAAAGCCCAGC (((..((....))..))) showed a folding enthalpy [1] of -11.6 kcal/mol and a Tm [2] of 29 °C.

Work on GCTATGCGAAAGCCGAGC (((..((....))..))) yielded a folding enthalpy [1] of -19 kcal/mol and a Tm [2] of 39.4 °C.

GCTATGCGAAAGCGAAGC (((..((....))..))) showed a folding enthalpy [1] of -16.4 kcal/mol and a Tm [2] of 44.2 °C.

In the case of GCTATGCGAAAGCTAAGC (((..((....))..))), the folding enthalpy [1] was -17.2 kcal/mol and the Tm [2] was 47.6 °C.

GCTATGCGAAAGCTTTGC ((.(.((....)).).)) gave a folding enthalpy [1] of -18.2 kcal/mol and a Tm [2] of 43.4 °C.

With GCTATGGGAAACCATAGC (((((((....))))))) the folding enthalpy [1] was -40.7 kcal/mol and the Tm [2] was 61.4 °C.

GCTATTCCGAAAGGAAGC (((..(((....)))))) gave a folding enthalpy [1] of -14.7 kcal/mol and a Tm [2] of 32.9 °C.

Work on GCTCACGAAAGTGGAAGC ((((((....)))..))) yielded a folding enthalpy [1] of -20.9 kcal/mol and a Tm [2] of 45.4 °C.

GCTCACGAAAGTGGCAGC ((((((....)))..))) showed a folding enthalpy [1] of -14.7 kcal/mol and a Tm [2] of 44.6 °C.

Work on GCTCACGAAAGTGTTAGC ((((((....)))..))) yielded a folding enthalpy [1] of -21.6 kcal/mol and a Tm [2] of 40.8 °C.

In the case of GCTCACGGAAACATGAGC (((((.(....).))))), the folding enthalpy [1] was -34.6 kcal/mol and the Tm [2] was 44.9 °C.

With GCTCAGCGAAAGCAAAGC (((..((....))..))) the folding enthalpy [1] was -13.6 kcal/mol and the Tm [2] was 38.4 °C.

Sequence GCTCAGCGAAAGCAGGGC ((.(.((....)).).)) has a folding enthalpy [1] of -19 kcal/mol and a Tm [2] of 51.9 °C.

GCTCAGCGAAAGCCAAGC (((..((....))..))) showed a folding enthalpy [1] of -16.4 kcal/mol and a Tm [2] of 41 °C.

For GCTCAGCGAAAGCCCAGC (((..((....))..))), the folding enthalpy [1] was -12.1 kcal/mol and the Tm [2] was 37.2 °C.

Sequence GCTCAGCGAAAGCCGTGC ((.(.((....)).).)) has a folding enthalpy [1] of -12.3 kcal/mol and a Tm [2] of 42.4 °C.

With GCTCAGCGAAAGCCTAGC (((..((....))..))) the folding enthalpy [1] was -19.7 kcal/mol and the Tm [2] was 36.1 °C.

Work on GCTCAGCGAAAGCTCTGC ((..(((....)))..)) yielded a folding enthalpy [1] of -13.4 kcal/mol and a Tm [2] of 28.8 °C.

GCTCAGCGAAAGCTTAGC (((.(((....))).))) gave a folding enthalpy [1] of -44.9 kcal/mol and a Tm [2] of 49.4 °C.

GCTCAGCGAAAGCTTCGC ((..(((....)))..)) showed a folding enthalpy [1] of -12.6 kcal/mol and a Tm [2] of 40 °C.

For GCTCAGCGAAAGCTTTGC ((..(((....)))..)), the folding enthalpy [1] was -14.4 kcal/mol and the Tm [2] was 38.6 °C.

Sequence GCTCAGGAAACTGAGC ((((((....)))))) has a folding enthalpy [1] of -42.4 kcal/mol and a Tm [2] of 64.7 °C.

Work on GCTCAGGGAAACCTGAGC (((((((....))))))) yielded a folding enthalpy [1] of -44.7 kcal/mol and a Tm [2] of 68.3 °C.

For GCTCATGGAAACGTGAGC (((((.(....).))))), the folding enthalpy [1] was -47.5 kcal/mol and the Tm [2] was 53.4 °C.

With GCTCCAACGAAAGTTAGC (((..(((....)))))) the folding enthalpy [1] was -11.8 kcal/mol and the Tm [2] was 27.9 °C.

Sequence GCTCCACGAAAGTGAGC (((.(((....)))))) has a folding enthalpy [1] of -26.2 kcal/mol and a Tm [2] of 54 °C.

GCTCCACGAAAGTGCAGC (((.(((....))).))) gave a folding enthalpy [1] of -22.1 kcal/mol and a Tm [2] of 46.2 °C.

Sequence GCTCCCACGAAAGTGAGC (((..(((....)))))) has a folding enthalpy [1] of -17.1 kcal/mol and a Tm [2] of 40.2 °C.

GCTCCCGAAAGGGAAAGC ((((((....)))..))) gave a folding enthalpy [1] of -16.6 kcal/mol and a Tm [2] of 51.7 °C.

GCTCCCGAAAGGGCGAGC ((((((....)))..))) gave a folding enthalpy [1] of -16.3 kcal/mol and a Tm [2] of 47.9 °C.

With GCTCCCGAAAGGGTTAGC ((((((....)))..))) the folding enthalpy [1] was -16.2 kcal/mol and the Tm [2] was 43.3 °C.

Sequence GCTCCCGGAAACGGGAAC (.(((((....))))).) has a folding enthalpy [1] of -15 kcal/mol and a Tm [2] of 43 °C.

Sequence GCTCCGACGAAAGTCAGC (((..(((....)))))) has a folding enthalpy [1] of -13.3 kcal/mol and a Tm [2] of 32.2 °C.

For GCTCCGCGAAAGCATAGC (((..((....))..))), the folding enthalpy [1] was -10.1 kcal/mol and the Tm [2] was 33.1 °C.

Work on GCTCCGCGAAAGCCGCGC ((.(.((....)).).)) yielded a folding enthalpy [1] of -11.8 kcal/mol and a Tm [2] of 36.2 °C.

For GCTCCGCGAAAGCCGTGC ((.(.((....)).).)), the folding enthalpy [1] was -9.49 kcal/mol and the Tm [2] was 39.1 °C.

In the case of GCTCCGCGAAAGCTCAGC (((..((....))..))), the folding enthalpy [1] was -9.77 kcal/mol and the Tm [2] was 27.2 °C.

With GCTCCGCGAAAGCTGCGC ((.(.((....)).).)) the folding enthalpy [1] was -14.5 kcal/mol and the Tm [2] was 44.4 °C.

GCTCCGGCGAAAGCCAGC (((..(((....)))))) showed a folding enthalpy [1] of -11.2 kcal/mol and a Tm [2] of 32.6 °C.

With GCTCCGGGAAACCGAAGC (((.(((....))).))) the folding enthalpy [1] was -27.9 kcal/mol and the Tm [2] was 47.5 °C.

With GCTCCTCGAAAGAGAAGC (((.(((....))).))) the folding enthalpy [1] was -29.4 kcal/mol and the Tm [2] was 46.1 °C.

In the case of GCTCGAACGAAAGTTAGC (((..(((....)))))), the folding enthalpy [1] was -12.1 kcal/mol and the Tm [2] was 31.5 °C.

Work on GCTCGACCGAAAGGTAGC (((..(((....)))))) yielded a folding enthalpy [1] of -13.8 kcal/mol and a Tm [2] of 39 °C.

GCTCGACGAAAGTCAGC (((.(((....)))))) gave a folding enthalpy [1] of -19.3 kcal/mol and a Tm [2] of 51.6 °C.

Sequence GCTCGACGAAAGTCTAGC (((.(((....))).))) has a folding enthalpy [1] of -41.8 kcal/mol and a Tm [2] of 49.6 °C.

Sequence GCTCGAGCGAAAGCTAGC (((..(((....)))))) has a folding enthalpy [1] of -13.2 kcal/mol and a Tm [2] of 39.1 °C.

In the case of GCTCGAGGAAACTCAAGC (((.(((....))).))), the folding enthalpy [1] was -30.7 kcal/mol and the Tm [2] was 37.7 °C.

For GCTCGCCGAAAGGCTAGC (((.(((....))).))), the folding enthalpy [1] was -27.9 kcal/mol and the Tm [2] was 54.6 °C.

GCTCGCGAAAGCGTAGC ((((((....))).))) showed a folding enthalpy [1] of -19 kcal/mol and a Tm [2] of 61.9 °C.

Sequence GCTCGCGAAAGCGTTAGC ((((((....)))..))) has a folding enthalpy [1] of -14.1 kcal/mol and a Tm [2] of 45.9 °C.

GCTCGCGGAAACGTGAGC ((((.((....)).)))) showed a folding enthalpy [1] of -37.6 kcal/mol and a Tm [2] of 64.9 °C.

GCTCGCGGAAACGTGGGC ((.(.((....)).).)) showed a folding enthalpy [1] of -34 kcal/mol and a Tm [2] of 50.2 °C.

Work on GCTCGGCGAAAGCTCAGC (((..((....))..))) yielded a folding enthalpy [1] of -11.9 kcal/mol and a Tm [2] of 44.7 °C.
